In ChEMBL document CHEMBL4145497, “Discovery of 2-aminothiazolyl berberine derivatives as effectively antibacterial agents toward clinically drug-resistant Gram-negative Acinetobacter baumanii” (Eur J Med Chem, 2018):
Values after ≈ are worked out from the molar mass of the structure shown.

Experiments:
Micrococcus luteus [1] = assay: Antibacterial activity against Micrococcus luteus ATCC 4698 after 18 to 24 hrs by CLSI two fold serial dilution method; type: functional
Bacillus subtilis = assay: Antibacterial activity against Bacillus subtilis ATCC 21216 after 18 to 24 hrs by CLSI two fold serial dilution method; type: functional
Candida parapsilosis = assay: Antifungal activity against Candida parapsilosis ATCC 22019 by CLSI two fold serial dilution method; type: functional; conditions: Lodderomyces parapsilosis
[2] = Aqueous solubility of the compound in phosphate buffer at pH 7.4 after 3 hrs by UV detection assay; type: physicochemical
Procedure, shortened: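 Water solubility measured at physiological pH, with berberine as the control.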

Cyberlindnera jadinii = assay: Antifungal activity against Candida utilis ATCC 9950 by CLSI two fold serial dilution method; type: functional; conditions: Williopsis jadinii
Saccharomyces cerevisiae = assay: Antifungal activity against Saccharomyces cerevisiae ATCC 9763 by CLSI two fold serial dilution method; type: functional
Pichia norvegensis = assay: Antifungal activity against Candida mycoderma ATCC 96918 by CLSI two fold serial dilution method; type: functional
Staphylococcus aureus [3] = assay: Antibacterial activity against Staphylococcus aureus ATCC 25923 after 18 to 24 hrs by CLSI two fold serial dilution method; type: functional
Escherichia coli [4] = assay: Antibacterial activity against Escherichia coli DH52 after 18 to 24 hrs by CLSI two fold serial dilution method; type: functional
Aspergillus flavus = assay: Antifungal activity against Aspergillus flavus ATCC 204304 by CLSI two fold serial dilution method; type: functional
Micrococcus luteus [5] = assay: Potency index, ratio of berberine MIC to compound MIC for antibacterial activity against Micrococcus luteus ATCC 4698; type: functional
Pseudomonas aeruginosa [6] = assay: Antibacterial activity against Pseudomonas aeruginosa ATCC 27853 after 18 to 24 hrs by CLSI two fold serial dilution method; type: functional
Candida albicans [7] = assay: Antifungal activity against Candida albicans ATCC 76615 by CLSI two fold serial dilution method; type: functional
Acinetobacter baumannii = assay: Antibacterial activity against drug-resistant Acinetobacter baumannii after 18 to 24 hrs by CLSI two fold serial dilution method; type: functional
Staphylococcus aureus [8] = assay: Antibacterial activity against methicillin-resistant Staphylococcus aureus N315 after 18 to 24 hrs by CLSI two fold serial dilution method; type: functional
Pseudomonas aeruginosa [9] = assay: Antibacterial activity against drug-resistant Pseudomonas aeruginosa after 18 to 24 hrs by CLSI two fold serial dilution method; type: functional
Enterococcus faecalis = assay: Antibacterial activity against drug-resistant Enterococcus faecalis after 18 to 24 hrs by CLSI two fold serial dilution method; type: functional
Escherichia coli [10] = assay: Antibacterial activity against drug-resistant Escherichia coli after 18 to 24 hrs by CLSI two fold serial dilution method; type: functional
Klebsiella pneumoniae = assay: Antibacterial activity against drug-resistant Klebsiella pneumoniae after 18 to 24 hrs by CLSI two fold serial dilution method; type: functional
[11] = Oral bioavailability in ICR mouse at 10.4 to 83.2 mg/kg after 60 mins by HPLC method; type: ADME, organism-based; conditions: in vivo
Aspergillus fumigatus = assay: Antifungal activity against drug-resistant Aspergillus fumigatus by CLSI two fold serial dilution method; type: functional
Candida tropicalis = assay: Antifungal activity against drug-resistant Candida tropicalis by CLSI two fold serial dilution method; type: functional
Candida albicans [12] = assay: Antifungal activity against drug-resistant Candida albicans by CLSI two fold serial dilution method; type: functional
Escherichia coli [13] = assay: Potency index, ratio of norfloxacin MIC to compound MIC for antibacterial activity against Escherichia coli DH52; type: functional

**Q.** Which MIC (Micrococcus luteus [1]) does the source give for `COc1cc(/C=N/Nc2nccs2)c2c(c1OCc1ccc(F)cc1)CN1CCc3cc4c(cc3C1C2)OCO4` (centres undefined) here?
**A.** Its MIC is 60 µM (≈ 33.5 µg/mL).

**Q.** What about the MIC (Bacillus subtilis) of the same compound?
**A.** The MIC was 230 µM (≈ 128 µg/mL).

**Q.** And the MIC (Candida parapsilosis)?
**A.** Its MIC is 30 µM (≈ 16.8 µg/mL).

**Q.** What about the solubility at 3 h [2] of the same compound?
**A.** Its solubility at 3 h is 374 to 3190 µg/mL (≈ 0.669 to 5.71 mM).

**Q.** And the MIC (Cyberlindnera jadinii)?
**A.** The MIC was 230 µM (≈ 128 µg/mL).

**Q.** And the MIC (Saccharomyces cerevisiae)?
**A.** Its MIC is 460 µM (≈ 257 µg/mL).

**Q.** And the MIC (Pichia norvegensis)?
**A.** Its MIC is 120 µM (≈ 67 µg/mL).

**Q.** And the MIC (Staphylococcus aureus [3])?
**A.** Its MIC is 110 µM (≈ 61.4 µg/mL).

**Q.** And the MIC (Escherichia coli [4])?
**A.** The MIC was 460 µM (≈ 257 µg/mL).

**Q.** What about the MIC (Aspergillus flavus) of the same compound?
**A.** The MIC was 460 µM (≈ 257 µg/mL).

**Q.** And the Ratio (Micrococcus luteus [5])?
**A.** Its Ratio is 12.

**Q.** And the MIC (Pseudomonas aeruginosa [6])?
**A.** The MIC was 230 µM (≈ 128 µg/mL).

**Q.** And the MIC (Candida albicans [7])?
**A.** Its MIC is 230 µM (≈ 128 µg/mL).

**Q.** For `COc1ccc2cc3[n+](cc2c1OC)CCc1cc2c(cc1-3)OCO2` [BERBERINE], which MIC (Micrococcus luteus [1]) is on record?
**A.** The MIC was 690 to 1380 µM.

**Q.** And the MIC (Bacillus subtilis)?
**A.** The MIC was 690 to 1380 µM.

**Q.** What about the solubility at 3 h [2] of the same compound?
**A.** The solubility at 3 h was 86 µg/mL.

**Q.** What about the MIC (Acinetobacter baumannii) of the same compound?
**A.** Its MIC is 1380 µM.

**Q.** What about the MIC (Staphylococcus aureus [8]) of the same compound?
**A.** Its MIC is 1380 µM.

**Q.** And the MIC (Pseudomonas aeruginosa [9])?
**A.** The MIC was 1380 µM.

**Q.** What about the MIC (Staphylococcus aureus [3]) of the same compound?
**A.** Its MIC is 340 µM.

**Q.** What about the MIC (Escherichia coli [4]) of the same compound?
**A.** The MIC was 690 to 1380 µM.

**Q.** What about the MIC (Enterococcus faecalis) of the same compound?
**A.** The MIC was 1380 µM.

**Q.** And the MIC (Escherichia coli [10])?
**A.** The MIC was 1380 µM.

**Q.** What about the MIC (Klebsiella pneumoniae) of the same compound?
**A.** Its MIC is 1380 µM.

**Q.** What about the MIC (Pseudomonas aeruginosa [6]) of the same compound?
**A.** Its MIC is 690 µM.

**Q.** What about the bioavailability [11] of the same compound?
**A.** The bioavailability was under 1%.

**Q.** What does the source list for `CCCCCCCCCCOc1c(OC)cc(/C=N/NC(N)=S)c2c1CN1CCc3cc4c(cc3C1C2)OCO4` (centres undefined)?
**A.** MIC (Micrococcus luteus [1]): 230 µM (≈ 130 µg/mL); MIC (Aspergillus fumigatus): 7 µM (≈ 3.97 µg/mL); MIC (Bacillus subtilis): 230 µM (≈ 130 µg/mL); MIC (Candida parapsilosis): 110 µM (≈ 62.3 µg/mL); MIC (Cyberlindnera jadinii): 450 µM (≈ 255 µg/mL); MIC (Acinetobacter baumannii): 10 µM (≈ 5.67 µg/mL); MIC (Saccharomyces cerevisiae): 230 µM (≈ 130 µg/mL); MIC (Pichia norvegensis): 230 µM (≈ 130 µg/mL); MIC (Staphylococcus aureus [8]): 30 µM (≈ 17 µg/mL); MIC (Pseudomonas aeruginosa [9]): 230 µM (≈ 130 µg/mL); MIC (Candida tropicalis): 30 µM (≈ 17 µg/mL); MIC (Candida albicans [12]): 60 µM (≈ 34 µg/mL); MIC (Staphylococcus aureus [3]): 30 µM (≈ 17 µg/mL); MIC (Escherichia coli [4]): 30 µM (≈ 17 µg/mL); MIC (Aspergillus flavus): 450 µM (≈ 255 µg/mL); MIC (Enterococcus faecalis): 30 µM (≈ 17 µg/mL); MIC (Escherichia coli [10]): 30 µM (≈ 17 µg/mL); Ratio (Escherichia coli [13]): 53; MIC (Klebsiella pneumoniae): 230 µM (≈ 130 µg/mL); MIC (Pseudomonas aeruginosa [6]): 230 µM (≈ 130 µg/mL); MIC (Candida albicans [7]): 60 µM (≈ 34 µg/mL)

**Q.** Which results are given for `COc1cc(/C=N/Nc2nccs2)c2c(c1OCCO)CN1CCc3cc4c(cc3C1C2)OCO4` (centres undefined)?
**A.** MIC (Micrococcus luteus [1]): 260 µM (≈ 129 µg/mL); MIC (Bacillus subtilis): 260 µM (≈ 129 µg/mL); MIC (Candida parapsilosis): 30 µM (≈ 14.8 µg/mL); solubility at 3 h [2]: 7020 to 10200 µg/mL (≈ 14.2 to 20.6 mM); MIC (Cyberlindnera jadinii): 520 µM (≈ 257 µg/mL); MIC (Saccharomyces cerevisiae): 520 µM (≈ 257 µg/mL); MIC (Pichia norvegensis): 520 µM (≈ 257 µg/mL); MIC (Staphylococcus aureus [3]): 130 µM (≈ 64.3 µg/mL); MIC (Escherichia coli [4]): 130 µM (≈ 64.3 µg/mL); MIC (Aspergillus flavus): 1040 µM (≈ 514 µg/mL); MIC (Pseudomonas aeruginosa [6]): 130 µM (≈ 64.3 µg/mL); MIC (Candida albicans [7]): 260 µM (≈ 129 µg/mL)
